Assay results reported in ChEMBL document CHEMBL5506034, “Development of Inhibitors, Probes, and PROTAC Provides a Complete Toolbox to Study PARK7 in the Living Cell” (J Med Chem, 2024).
Active and inactive are the calls of the source. The calls are words filed in the database; no cut-off is given here.

What was measured:
[1] = target: Ubiquitin carboxyl-terminal hydrolase isozyme L1 (Homo sapiens) (UniProt P09936); experiment: Inhibition of UCHL1 in HEK293T cells incubated for 24 hrs by SDS-PAGE based fluorescence scanning Western blot analysis; assay type: cell-based
Ubiquitin carboxyl-terminal hydrolase isozyme L1 (Homo sapiens), sequence (P09936 whole entry, looked up): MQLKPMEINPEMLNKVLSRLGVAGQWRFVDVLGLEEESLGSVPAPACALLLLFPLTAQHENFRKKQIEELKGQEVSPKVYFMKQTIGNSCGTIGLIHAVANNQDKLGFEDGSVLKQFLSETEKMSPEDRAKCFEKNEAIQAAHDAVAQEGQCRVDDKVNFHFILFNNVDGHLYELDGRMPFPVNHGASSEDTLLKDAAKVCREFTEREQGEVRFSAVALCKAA

A549 [2] = experiment: Effect on PARK7 protein level in human A549 cells at 5 uM incubated for 8 hrs by TMT-based total proteome profiling; assay type: functional, cell-based
Outline: (§1)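 A549 cells treated 2 days after seeding with 5 μM compound, or DMSO, for 8 h. Lysed in 5% SDS buffer; 100 μg protein reduced, alkylated and trypsin-digested. Peptides TMTpro-labelled, pooled, high-pH fractionated and analysed by nano-LC-MS/MS; fold change and p-value taken against DMSO.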

A549 [3] = experiment: Downregulation of DOP1B protein level in human A549 cells at 5 uM incubated for 8 hrs by TMT-based total proteome profiling; assay type: functional, cell-based; outline: as §1
A549 [4] = experiment: Cytotoxicity in human A549 cells assessed as reduction in cell viability upto 5 uM incubated for 72 hrs by CellTiter-Blue viability assay; assay type: toxicity, cell-based; details: a549, 72 h
Outline: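 A549 cells (5×10^3/well) exposed next day to inhibitor, with DMSO as control. Compound renewed at 36 h, then 36 h more (72 h total). Viability read by CellTiter-Blue, normalized to DMSO and background-corrected.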

A549 [5] = experiment: Downregulation of TM7SF3 protein level in human A549 cells at 5 uM incubated for 8 hrs by TMT-based total proteome profiling; assay type: functional, cell-based; outline: as §1
[6] = target: T1, Parkinson disease protein 7 (Homo sapiens) (UniProt Q99497); experiment: Binding affinity to PARK7 in HEK293T cells assessed as target engagement at 1 to 5 uM incubated for 24 hrs by SDS-PAGE based fluorescence scanning Western blot analysis; assay type: cell-based; details: dose 1-5 µM
T1 sequence (whole entry): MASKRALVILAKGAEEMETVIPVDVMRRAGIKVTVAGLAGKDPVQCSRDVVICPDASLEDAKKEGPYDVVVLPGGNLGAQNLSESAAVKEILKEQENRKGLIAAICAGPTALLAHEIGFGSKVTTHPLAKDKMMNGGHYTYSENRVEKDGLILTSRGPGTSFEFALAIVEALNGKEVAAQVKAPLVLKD
Outline: (§2)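 Live HEK293T cells (DMEM, 7.5% FBS, 37 °C, 5% CO2) exposed to inhibitor for 24 h, then washed and lysed in Tris/NaCl/0.5% Triton X-100/2 mM TCEP pH 7.5 buffer. Lysate labelled with SulfoCy5 probe JYQ-92 (1 μM, 30 min). Residual PARK7 activity read by SDS-PAGE with Cy5-channel fluorescence scan, then immunoblot for PARK7 with β-actin as loading control.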

[7] = target: T1, Parkinson disease protein 7 (Homo sapiens); experiment: Inhibition of PARK7 in HEK293T cells at 0.1 to 20 uM incubated for 24 hrs by SDS-PAGE based fluorescence scanning analysis; assay type: cell-based; details: dose 0.1-20 µM; outline: as §2
[8] = target: T2, Protein cereblon/Parkinson disease protein 7 (Homo sapiens) (UniProt Q96SW2+Q99497); experiment: PROTAC activity at CRBN/PARK7 in human A549 cells assessed as induction of PARK7 degradation at 0.1 to 5 uM incubated for 8 hrs by Western blot analysis; assay type: cell-based; details: dose 0.1-5 µM
T2 sequence (Q96SW2 whole entry, looked up, one chain of several): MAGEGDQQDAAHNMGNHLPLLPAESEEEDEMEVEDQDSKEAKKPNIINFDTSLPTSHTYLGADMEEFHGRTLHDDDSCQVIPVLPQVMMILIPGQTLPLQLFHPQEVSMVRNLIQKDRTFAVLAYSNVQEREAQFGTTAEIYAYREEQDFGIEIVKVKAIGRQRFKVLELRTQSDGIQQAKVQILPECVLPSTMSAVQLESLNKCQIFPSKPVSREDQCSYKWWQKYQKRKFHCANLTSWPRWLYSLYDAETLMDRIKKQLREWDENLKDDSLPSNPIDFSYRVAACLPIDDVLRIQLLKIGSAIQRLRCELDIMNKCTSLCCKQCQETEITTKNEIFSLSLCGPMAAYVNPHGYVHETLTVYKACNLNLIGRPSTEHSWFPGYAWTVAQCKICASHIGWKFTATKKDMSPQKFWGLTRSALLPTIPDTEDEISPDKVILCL
Outline: (§3)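 A549 cells treated the day after seeding with PROTAC (0.1–5 μM) for 8 h. Lysates boiled in LDS with β-mercaptoethanol and run on 4–12% Bis-Tris/MOPS SDS-PAGE. PARK7 immunoblotted and normalized to DMSO; three independent biological replicates, mean ± SD, Student's t test.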

[9] = target: T1, Parkinson disease protein 7 (Homo sapiens); experiment: Binding affinity to recombinant human PARK7 incubated for 1 hrs by coomassie staining based SDS-PAGE fluorescence scanning analysis; details: dose 0.1-10 µM
A549 [10] = experiment: Cellular protein labelling in human A549 cells assessed as unspecific 55-75 kDa band formation at 5 uM by SDS-PAGE based fluorescence scanning immunoblotting analysis; assay type: functional, cell-based
Outline: (§4)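 Probes applied to intact HEK293T or A549 cells at 5 μM final for 24 h, then lysed. Read-out by SDS-PAGE fluorescence scan and immunoblot against PARK7, looking at the ~25 kDa labelled band, PARK7 band shift and extra bands.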

[11] = target: T1, Parkinson disease protein 7 (Homo sapiens); experiment: Binding affinity to recombinant human PARK7 at 2 uM incubated for 1 hrs by coomassie staining based SDS-PAGE fluorescence scanning analysis relative to control
A549 (Homo sapiens) = experiment: Cellular protein labelling in A549 cells assessed as unspecific 55-75 kDa band formation at 5 uM by SDS-PAGE based fluorescence scanning immunoblotting analysis
[12] = target: T1, Parkinson disease protein 7 (Homo sapiens); experiment: Binding affinity to PARK7 in human A549 cells assessed as band shift at 5 uM incubated for 24 hrs by SDS-PAGE based fluorescence scanning immunoblotting analysis; assay type: cell-based; outline: as §4
[13] = target: T1, Parkinson disease protein 7 (Homo sapiens); experiment: Binding affinity to PARK7 in A549 cells assessed as band shift at 5 uM incubated for 24 hrs by SDS-PAGE based fluorescence scanning immunoblotting analysis
[14] = Drug penetration in human A549 cells at 5 uM incubated for 1 hrs by DAPI staining based confocal microscopic analysis; assay type: ADME, cell-based; details: a549, 1 h
Outline: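 A549 cells incubated with probes at 5 μM final over a time course (1–24 h). For microscopy, cells on coverslips were fixed in 3.7% formaldehyde/PBS for 20 min, mounted with DAPI and imaged by confocal (63× oil). In parallel, cells were lysed for SDS-PAGE fluorescence scan and PARK7 immunoblot.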

[15] = target: T1, Parkinson disease protein 7 (Homo sapiens); experiment: Binding affinity to PARK7 in HEK293T cells assessed as band shift at 5 uM incubated for 24 hrs by SDS-PAGE based fluorescence scanning immunoblotting analysis; assay type: cell-based; outline: as §2
[16] = target: T1, Parkinson disease protein 7 (Homo sapiens); experiment: Binding affinity to recombinant human PARK7 at 5 uM incubated for 1 hrs by coomassie staining based SDS-PAGE fluorescence scanning analysis relative to control
[17] = target: T1, Parkinson disease protein 7 (Homo sapiens); experiment: Binding affinity to recombinant human PARK7 at 1 uM incubated for 1 hrs by coomassie staining based SDS-PAGE fluorescence scanning analysis relative to control
[18] = target: T2, Protein cereblon/Parkinson disease protein 7 (Homo sapiens); experiment: PROTAC activity at CRBN/PARK7 in human A549 cells assessed as induction of PARK7 degradation at 5 uM incubated for 8 hrs by TMT-based total proteome profiling; assay type: cell-based; outline: as §1
[19] = target: T2, Protein cereblon/Parkinson disease protein 7 (Homo sapiens); experiment: PROTAC activity at CRBN/PARK7 in human A549 cells assessed as induction of PARK7 degradation at 5 uM preincubated with (R)-1-cyano-N-(5-(2-fluoro-5-(1H-1,2,3-triazol-1-yl)benzoyl)-4,5,6,7-tetrahydrothiazolo[5,4-c]pyridin-2-yl)pyrrolidine-3-carboxamide for 4 hrs followed by compound addition and measured after 8 hrs by Western blot analysis; assay type: cell-based
Outline: (§5)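 A549 cells pretreated 4 h with 5 μM pomalidomide, 5 μM PARK7 inhibitor or 10 μM MG-132, then given PROTAC (5 μM) for a further 8 h. PARK7 level assessed by lysis, SDS-PAGE and immunoblot.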

[20] = target: T2, Protein cereblon/Parkinson disease protein 7 (Homo sapiens); experiment: PROTAC activity at CRBN/PARK7 in human A549 cells assessed as induction of PARK7 degradation at 5 uM preincubated with MG-132 for 4 hrs followed by compound addition and measured after 8 hrs by Western blot analysis; assay type: cell-based; outline: as §5
[21] = target: T2, Protein cereblon/Parkinson disease protein 7 (Homo sapiens); experiment: PROTAC activity at CRBN/PARK7 in human NCI-H1299 cells assessed as induction of PARK7 degradation incubated for 8 hrs by Western blot analysis; assay type: cell-based; details: dose 0.1-5 µM
Outline: (§6)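 HeLa, H1299 or MCF7 cells (DMEM, 7.5% FBS) treated with a PROTAC concentration series for 8 h. Lysates analysed by SDS-PAGE and anti-PARK7 immunoblot.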

[22] = target: T2, Protein cereblon/Parkinson disease protein 7 (Homo sapiens); experiment: PROTAC activity at CRBN/PARK7 in human HeLa cells assessed as induction of PARK7 degradation incubated for 8 hrs by Western blot analysis; assay type: cell-based; details: dose 0.1-5 µM; outline: as §6
[23] = target: T2, Protein cereblon/Parkinson disease protein 7 (Homo sapiens); experiment: PROTAC activity at CRBN/PARK7 in human MCF7 cells assessed as induction of PARK7 degradation incubated for 8 hrs by Western blot analysis; assay type: cell-based; details: dose 0.1-5 µM; outline: as §6
[24] = target: T2, Protein cereblon/Parkinson disease protein 7 (Homo sapiens); experiment: PROTAC activity at CRBN/PARK7 in human A549 cells assessed as induction of PARK7 degradation at 5 uM preincubated with pomalidomide for 4 hrs followed by compound addition and measured after 8 hrs by Western blot analysis; assay type: cell-based; outline: as §5
[25] = target: T2, Protein cereblon/Parkinson disease protein 7 (Homo sapiens); experiment: PROTAC activity at CRBN/PARK7 in human A549 cells assessed as induction of PARK7 degradation at 5 uM incubated for 4 to 24 hrs by Western blot analysis; assay type: cell-based; details: time 4-24 hrs
Outline: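 A549 cells exposed to PROTAC at 5 μM for varying times across the 4–24 h window. Lysates analysed by SDS-PAGE and anti-PARK7 immunoblot.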

[26] = target: T2, Protein cereblon/Parkinson disease protein 7 (Homo sapiens); experiment: PROTAC activity at CRBN/PARK7 in human A549 cells assessed as induction of PARK7 degradation at 2 uM incubated for 8 hrs by Western blot analysis; assay type: cell-based; outline: as §3

Compound: N#CN1CC[C@@H](C(=O)Nc2nc3c(s2)CN(C(=O)c2cccc(-c4ncon4)c2)CC3)C1
- inhibition [1]: Active

Compound: N#CN1CC[C@@H](C(=O)Nc2nc3c(s2)CN(C(=O)c2cc(-n4ccnn4)ccc2F)CC3)C1
- Activity (A549 [2]): inactive
- Activity (A549 [3]): Active
- Activity (A549 [4]): Non-Toxic
- inhibition [1]: inactive
- Activity (A549 [5]): Active

Compound: Cc1csc(-c2cccc(C(=O)N3CCc4nc(NC(=O)[C@@H]5CCN(C#N)C5)sc4C3)c2)n1
- inhibition [1]: Active

Compound: CC(=O)N1CCN(S(=O)(=O)c2cccc(C(=O)N3CCc4nc(NC(=O)[C@@H]5CCN(C#N)C5)sc4C3)c2)CC1
- inhibition [1]: inactive
- Activity [6]: Active

Compound: N#CN1CC[C@@H](C(=O)Nc2nc3c(s2)CN(C(=O)c2cnc(-c4cccs4)s2)CC3)C1
- inhibition [1]: Active

Compound: N#CN1CC[C@@H](C(=O)Nc2nc3c(s2)CN(C(=O)CN=[N+]=[N-])CC3)C1
- inhibition [7]: inactive

Compound: N#CN1CC[C@@H](C(=O)Nc2nc3c(s2)CN(C(=O)c2cccc(S(=O)(=O)N4CCN(C(=O)Cn5cc(COCCOCCNc6cccc7c6C(=O)N(C6CCC(=O)NC6=O)C7=O)nn5)CC4)c2)CC3)C1 (stereo partly specified)
- Activity [8]: inactive

Compound: N#CN1CC[C@@H](C(=O)Nc2nc3c(s2)CN(C(=O)c2cccc(S(=O)(=O)N4CCN(C(=O)Cn5cc(COCCOCCOCCNc6cccc7c6C(=O)N(C6CCC(=O)NC6=O)C7=O)nn5)CC4)c2)CC3)C1 (stereo partly specified)
- Activity [8]: inactive

Compound: CC[N+]1=C(/C=C/C=C/C=C2/N(CCCCCC(=O)NCCCc3cn(CC(=O)N4CCN(S(=O)(=O)c5cccc(C(=O)N6CCc7nc(NC(=O)[C@@H]8CCN(C#N)C8)sc7C6)c5)CC4)nn3)c3ccc(S(=O)(=O)[O-])cc3C2(C)C)C(C)(C)c2cc(S(=O)(=O)O)ccc21
- Activity [9]: Dose-Dependent Effect
- Activity (A549 [10]): Active
- Activity [11]: 100%
- Activity (A549 (Homo sapiens)): Active
- Activity [12]: Active
- Activity [13]: Active
- Drug uptake [14]: Active

Compound: Cc1cc(C(=O)N2CCc3nc(NC(=O)[C@@H]4CCN(C#N)C4)sc3C2)ccc1Br
- inhibition [1]: Active

Compound: CC1=CC(C)=[N+]2C1=C(CCCCc1cn(CC(=O)N3CCN(S(=O)(=O)c4cccc(C(=O)N5CCc6nc(NC(=O)[C@@H]7CCN(C#N)C7)sc6C5)c4)CC3)nn1)c1c(C)cc(C)n1[B-]2(F)F
- Activity [9]: Dose-Dependent Effect
- Activity [15]: inactive
- Activity [16]: 100%
- Activity [12]: inactive

Compound: CC[N+]1=C(/C=C/C=C/C=C2/N(CCCCCC(=O)NCCCc3cn(-c4ccc(F)c(C(=O)N5CCc6nc(NC(=O)[C@@H]7CCN(C#N)C7)sc6C5)c4)nn3)c3ccc(S(=O)(=O)O)cc3C2(C)C)C(C)(C)c2cc(S(=O)(=O)[O-])ccc21
- Activity [9]: Dose-Dependent Effect
- Activity (A549 [10]): Active
- Activity (A549 (Homo sapiens)): Active
- Activity [17]: 100%
- Activity [12]: Active
- Activity [13]: Active
- Drug uptake [14]: Active

Compound: N#CN1CC[C@@H](C(=O)Nc2nc3c(s2)CN(C(=O)c2cc(-n4cc(COCCOCCNc5cccc6c5C(=O)N(C5CCC(=O)NC5=O)C6=O)nn4)ccc2F)CC3)C1 (stereo partly specified)
- Activity [8]: Active
- Activity [18]: Active
- Activity [19]: inactive
- Activity [20]: inactive
- Activity (A549 [3]): Active
- Activity [21]: Dose-Dependent Effect
- Activity [22]: Dose-Dependent Effect
- Activity [23]: Dose-Dependent Effect
- Activity [24]: inactive
- Activity [25]: Active
- Activity (A549 [5]): Active

Compound: N#CN1CC[C@@H](C(=O)Nc2nc3c(s2)CN(C(=O)c2cccc(S(=O)(=O)N4CCOCC4)c2)CC3)C1
- Activity (A549 [4]): Non-Toxic
- inhibition [1]: inactive

Compound: N#CN1CC[C@@H](C(=O)Nc2nc3c(s2)CN(C(=O)c2cc(-n4cc(COCCOCCOCCNc5cccc6c5C(=O)N(C5CCC(=O)NC5=O)C6=O)nn4)ccc2F)CC3)C1 (stereo partly specified)
- Activity [26]: Active
